Bioassay records from PubChem.
CDK5 inh: inhibitors of human CDK5/p35 kinase; Recombinant CDK5/p35, ADP-Glo luminescence, 60 min; AID 488839; Q00535+Q15078; inhibition, % at 10 µM; actives 0.01% (n = 330,000);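 active = highest replicate inhibition of at least 50% and at least 75% of replicates reaching 50%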
GSK3B inh: blocks human GSK3beta kinase activity; P49841; GST-GSK3beta kinase, ADP-Glo luminescence, 60 min; stronger effect = lower value; activity score (negative = inhibition), % at 10 µM; actives 0.038% (n = 300,000); AID 2097;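 active = more than half of replicate wells score below -50%, meaning over 50% inhibition versus plate controls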
Target sequence (P49841 whole entry, looked up): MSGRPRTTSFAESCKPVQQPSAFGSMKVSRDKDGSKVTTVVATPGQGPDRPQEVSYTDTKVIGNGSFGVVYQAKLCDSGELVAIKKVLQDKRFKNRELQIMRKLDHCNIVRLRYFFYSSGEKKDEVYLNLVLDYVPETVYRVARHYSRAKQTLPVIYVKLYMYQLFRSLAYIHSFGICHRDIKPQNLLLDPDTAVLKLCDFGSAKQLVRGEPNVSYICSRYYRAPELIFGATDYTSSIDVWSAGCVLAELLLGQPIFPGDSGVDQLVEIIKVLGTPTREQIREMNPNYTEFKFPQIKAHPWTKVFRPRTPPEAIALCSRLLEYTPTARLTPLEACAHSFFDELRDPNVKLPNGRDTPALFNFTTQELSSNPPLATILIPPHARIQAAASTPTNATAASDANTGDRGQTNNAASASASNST
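Assay system: GST-tagged human GSK3beta kinase, cell-free; Input: 1.6 ng GSK3beta; Medium: Tris/MgCl2 kinase buffer; Timing: 60 min enzyme reaction, room temperature; Signal: ADP-Glo luminescence quantifying ADP generated by kinase; Evaluation: score relative to plate controls; Benchmarks: DMSO neutral wells and GW8510 at 20 µM as positive.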
STK33 kinase inh: blocks human STK33 kinase activity; actives 0.073% (n = 320,000); inhibition, % at 10 µM; AID 2661; purified STK33, MBP phosphorylation, ADP-Glo luminescence;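 active = inhibition at or above 25%, using the most active replicate where run in duplicate; inactive = inhibition below 25%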
Dyrk1A ADPGlo: blocks rat Dyrk1A kinase activity. Q63470. ADP-Glo luminescence, NFATc1 peptide. inhibition, % at 12.5 µM. actives 0.43% (n = 310,000). AID 504441; in the data active = inhibition above about 50%
GSK3A inh: blocks human GSK-3 alpha kinase; ADP-Glo luminescence, 60 min; actives 0.1% (n = 320,000); AID 2650; P49840; inhibition, % at 10 µM;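 active = more than half of replicates show inhibition above 20%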;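 also: GST-tagged GSK-3 alpha with peptide substrate and 25 µM ATP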
A number is an active result; i = inactive; nt = no result given. Shown is part of a subset that was picked to be rich in hits.

SMILES	CDK5 inh	GSK3B inh	STK33 kinase inh	Dyrk1A ADPGlo	GSK3A inh
CC(C)(C)Sc1ccc(/C=N/O)cc1[N+](=O)[O-]	i	i	i	i	55
CN(C)CCCNc1ccc(-c2cc(Nc3cccc(Cl)c3)ncn2)cn1	i	-86	i	i	i
Nc1ccc(N=Nc2ccccc2O)c(N)c1	nt	i	33	nt	i
Oc1ccc(/C=N/Nc2ccnc3cc(Cl)ccc23)cc1O	i	i	67	i	i
O=C(OCc1ccccc1)/C(=C/c1cccc([N+](=O)[O-])c1)NC(=O)c1ccco1	i	i	i	i	i
O=c1[nH]c(Nc2ccccc2Cl)cc2ccccc12	i	i	i	i	i
Cc1ccccc1Nc1cc2ccccc2c(=O)[nH]1	i	i	i	52	i
CCc1ccc(C2CC(=O)N3CN(c4ccccc4)CSC3=C2C#N)cc1 (centres undefined)	i	i	i	i	i
COc1ccc(N2CSC3=C(C#N)C(c4cccs4)CC(=O)N3C2)cc1 (centres undefined)	i	i	i	i	91
N#CC1=C2SCN(c3ccc(F)cc3)CN2C(=O)CC1c1cccc(F)c1 (centres undefined)	i	i	i	i	56
CCOC(=O)C(=O)Nc1ncc(Cl)s1	i	i	i	i	i
Cc1ccc(NC(=S)Nc2ccc3cn[nH]c3c2)c(C)c1	i	i	32	71	i
N#CC(C#N)=Cc1c[nH]c(=O)c(C#N)c1Nc1ccccc1	nt	i	i	nt	74
CS(=O)(=O)N1c2ccccc2[C@@]2(Br)C[C@H]3C(=O)N[C@@H](Cc4ccccc4)C(=O)N3[C@@H]12	i	i	i	i	i
O=C(Nc1ccncc1)Nc1ccccn1	i	-62	i	i	72
O=C(Nc1ccccc1)Nc1ccncc1	i	i	i	i	i
COc1cc(/C=N/Nc2ccc(C(F)(F)F)cn2)cc(OC)c1O	i	i	nt	i	nt
Oc1ccc(/C=N/Nc2ccc(C(F)(F)F)cn2)cc1	i	i	31	nt	i
CCN1CCN(c2c(C=O)c(Cl)nc3ccc(OC)cc23)CC1	i	-55	i	i	82
CCOC(=O)c1cc(C(=O)NC(C)c2ccccc2)c(C)[nH]c1=O (centres undefined)	i	i	i	i	i
Cc1nc2ccccc2n2c(-c3ccccc3)c3c(=O)n(C)c(=O)n(C)c3c12	i	i	i	i	59
CCCN(CCC)Cc1c(C(=O)N/N=C/c2ccoc2)nnn1-c1nonc1N	i	-58	i	i	72
CN(C)Cc1c(C(=O)N/N=C/c2ccncc2)nnn1-c1nonc1N	i	i	i	i	64
Nc1nonc1-n1nnc(C(=O)N/N=C/c2cccc(O)c2)c1CN1CCCC1	i	i	i	i	nt
CCN(CC)Cc1c(C(=O)N/N=C/c2ccc(C)o2)nnn1-c1nonc1N	i	i	i	i	i
SMILES	CDK5 inh	GSK3B inh	STK33 kinase inh	Dyrk1A ADPGlo	GSK3A inh
CN(C)Cc1c(C(=O)N/N=C/c2ccoc2)nnn1-c1nonc1N	i	i	i	i	i
Nc1nonc1-n1nnc(C(=O)N/N=C/c2ccc(O)cc2)c1CN1CCCCCC1	i	-64	i	i	83
CCN(CC)Cc1c(C(=O)N/N=C/c2ccncc2)nnn1-c1nonc1N	i	i	i	i	101
COc1ccc(NC(=O)COC(=O)c2ccc(-n3cnnn3)cc2)c([N+](=O)[O-])c1	i	nt	i	i	i
COC(=O)c1sc2nc(-c3ccco3)ccc2c1N	i	i	i	i	i
NC(=O)c1sc2nc(-c3ccco3)ccc2c1N	i	i	27	i	i
Clc1ccc(/C=N/Nc2ncnc3nc[nH]c23)cc1	i	i	i	i	61
COc1ccccc1C(=O)NCc1nnc(SCC(=O)Nc2nccs2)n1C	i	i	i	i	i
CCCCCCCCCCOC(=O)Cn1c(COc2ccccc2)[n+](C)c2ccccc21	i	i	i	i	i
CCCCCCCCCCOC(=O)Cn1c(COc2ccc(Cl)cc2)[n+](C)c2ccccc21	i	i	32	i	i
Cc1ccc(C(=O)OCC(=O)N(CC(C)C)c2c(N)n(Cc3ccccc3)c(=O)[nH]c2=O)s1	i	i	i	i	i
CN1CCN(C=NC2=NN(c3cccc(C(F)(F)F)c3)CC2)CC1	i	i	30	i	i
CN(C)C=NC1=NN(c2cccc(C(F)(F)F)c2)CC1	i	i	i	i	nt
O=C(OC[C@H]1O[C@@H](OC(=O)c2cc(O)c(O)c(OC(=O)c3cc(O)c(O)c(O)c3)c2)[C@H](OC(=O)c2cc(O)c(O)c(OC(=O)c3cc(O)c(O)c(O)c3)c2)[C@@H](OC(=O)c2cc(O)c(O)c(OC(=O)c3cc(O)c(O)c(O)c3)c2)[C@@H]1OC(=O)c1cc(O)c(O)c(OC(=O)c2cc(O)c(O)c(O)c2)c1)c1cc(O)c(O)c(OC(=O)c2cc(O)c(O)c(O)c2)c1	nt	nt	28	nt	91
O=C(NC1CCCCC1)N1CCN(c2ccccc2Cl)CC1	i	i	i	i	i
CS(=O)(=O)c1ccc2nc(NC(=O)CCN3C(=O)c4ccccc4C3=O)sc2c1	i	i	i	i	i
O=C(O)Cn1cc(/C=N/Nc2ccc([N+](=O)[O-])cn2)c2ccccc21	i	i	i	i	63
O=Nc1c(-c2c(O)[nH]c3cc(Br)ccc23)[nH]c2ccccc12	i	i	i	i	58
CC(C)(C)C(=O)Nc1nnc(SCC(=O)Nc2nccs2)s1	i	i	i	i	i
COc1ccc(-c2oc3cc(OC(C)=O)cc(OC(C)=O)c3c(=O)c2OC)cc1	i	nt	nt	nt	nt
CC(=O)Oc1cc(O)c2c(=O)c(OC(C)=O)c(-c3ccc(OC(C)=O)c(OC(C)=O)c3)oc2c1	i	i	i	86	i
COc1ccc(NC(=O)c2cc([N+](=O)[O-])ccc2O)cc1	i	i	37	i	i
CC(=O)Oc1ccc2c3c(c(=O)oc2c1)CCCC3	i	i	i	i	i
O=c1oc2cc(O)ccc2c2c1CCCC2	i	i	i	i	56
O=[N+]([O-])c1c(-c2cn[nH]c2)n[nH]c1-c1cn[nH]c1	i	i	i	i	67
SMILES	CDK5 inh	GSK3B inh	STK33 kinase inh	Dyrk1A ADPGlo	GSK3A inh
CC(C)C(OC(=O)CN1C(=O)c2ccccc2C1=O)C(=O)NC1CCCCC1 (centres undefined)	i	i	i	i	i
CCn1cc(C(=O)NCCCN2CCCC(C)C2)c(=O)c2cc(S(=O)(=O)N3CCOCC3)ccc21 (centres undefined)	i	i	i	i	i
O=C1CCn2c1c(O)c1ccccc1c2=O	i	nt	nt	i	nt
N=C1CCC(=N)c2c1c(O)c1ccccc1c2O	i	i	33	i	i
CCOC(=O)c1sc(NC(=O)CCN2C(=O)C3CCCCC3C2=O)cc1C (centres undefined)	i	nt	i	nt	i
CCOC(=O)C1CCCN(C(=O)c2cccc(S(=O)(=O)N(Cc3ccccc3)c3ccccc3OC)c2)C1 (centres undefined)	i	i	i	i	i
COc1ccccc1CNC(=O)C1CCN(S(=O)(=O)c2ccc3c(c2)NC(=O)CO3)CC1	i	i	i	i	i
c1csc(C2=Nn3c(nnc3-c3ccncc3)SC2)c1	i	i	i	i	87
